Test results taken from ChEMBL document CHEMBL1275516, “Macrolide antibiotic-mediated downregulation of MexAB-OprM efflux pump expression in Pseudomonas aeruginosa” (2008).
In brackets after ≈: the same amount, converted by molar mass.

How the values were obtained:
Format in all cases: functional
Pseudomonas aeruginosa [1] = assay: Antibacterial activity against MeXAB-OprM deficient Pseudomonas aeruginosa TNP077 selected after 1.0 ug/ml of azithromycin by agar dilution method
How it was run: (§1)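 Agar dilution on Mueller-Hinton agar with an inoculum of 150 CFU/5 μl per spot. Plates were run with or without 1.0 μg/ml azithromycin incorporated in the agar, and MIC was read for each strain.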

Pseudomonas aeruginosa [2] = assay: Antibacterial activity against MeXAB-OprM deficient Pseudomonas aeruginosa TNP077 by agar dilution method; how it was run: as §1
Pseudomonas aeruginosa [3] = assay: Antibacterial activity against Pseudomonas aeruginosa PAO4290 by agar dilution method; how it was run: as §1
Pseudomonas aeruginosa [4] = assay: Antibacterial activity against Pseudomonas aeruginosa PAO4290 selected after 1.0 ug/ml of azithromycin by agar dilution method; how it was run: as §1
Pseudomonas aeruginosa [5] = assay: Antibacterial activity against Pseudomonas aeruginosa TNP030 selected after 1.0 ug/ml of azithromycin by agar dilution method; how it was run: as §1
Pseudomonas aeruginosa [6] = assay: Antibacterial activity against Pseudomonas aeruginosa TNP030 by agar dilution method; how it was run: as §1
Pseudomonas aeruginosa [7] = assay: Inhibition of MexAB-OprM efflux pump expression in Pseudomonas aeruginosa TNP090 mutant harboring las and rhl gene at 0.016 ug/ml by Cat-2,3-diO reporter gene assay relative to untreated control; conditions: values are per cent of control
How it was run: (§2)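 Overnight TNP090 (mexB::xylE reporter) preculture diluted 10,000-fold into fresh medium with or without antibiotic, dosed as fractions of the TNP090 MIC. Shaken at 200 rpm, 37°C, for 9 h to A600 ~1.5 (early stationary phase). Extracts made by French press at 130 MPa, then centrifuged at 13,000 × g. Cat-2,3-diO activity expressed relative to drug-free culture.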

Pseudomonas aeruginosa [8] = assay: Inhibition of MexAB-OprM efflux pump expression in Pseudomonas aeruginosa TNP090 mutant harboring las and rhl gene at 0.03 ug/ml by Cat-2,3-diO reporter gene assay relative to untreated control; conditions: values are per cent of control; how it was run: as §2
Pseudomonas aeruginosa [9] = assay: Inhibition of MexAB-OprM efflux pump expression in Pseudomonas aeruginosa TNP090 mutant harboring las and rhl gene at 0.06 ug/ml by Cat-2,3-diO reporter gene assay relative to untreated control; conditions: values are per cent of control; how it was run: as §2
Pseudomonas aeruginosa [10] = assay: Inhibition of MexAB-OprM efflux pump expression in Pseudomonas aeruginosa TNP090 mutant harboring las and rhl gene at 0.125 ug/ml by Cat-2,3-diO reporter gene assay relative to untreated control; conditions: values are per cent of control; how it was run: as §2
Pseudomonas aeruginosa [11] = assay: Inhibition of MexAB-OprM efflux pump expression in Pseudomonas aeruginosa TNP090 mutant harboring las and rhl gene at 0.25 ug/ml by Cat-2,3-diO reporter gene assay relative to untreated control; conditions: values are per cent of control; how it was run: as §2
Pseudomonas aeruginosa [12] = assay: Inhibition of MexAB-OprM efflux pump expression in las1 deficient Pseudomonas aeruginosa TNP091 at 1 ug/ml after 9 hrs by Cat-2,3-diO reporter gene assay; conditions: TNP091, 9 h, values are per cent of control
How it was run: (§3)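 Reporter strains lacking lasI, rhlI or both were diluted 10,000-fold from overnight culture into fresh medium with or without 1 μg/ml azithromycin. Cultures were shaken at 200 rpm, 37°C for 9 h (A600 ~1.5, early stationary phase). Cat-2,3-diO activity was assayed in cell extracts and […].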

Pseudomonas aeruginosa [13] = assay: Inhibition of MexAB-OprM efflux pump expression in Pseudomonas aeruginosa TNP090 mutant harboring las and rhl gene at 1 ug/ml by Cat-2,3-diO reporter gene assay
How it was run: (§4)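 Overnight TNP090 preculture diluted 100,000-fold (A600 3 × 10−5) in LB with or without 1 μg/ml azithromycin. Grown at 37°C with 200 rpm rotation and harvested at 5.5 h (AZM) or 4.5 h (drug-free), then at +2, +4 and +6 h. French-press extracts (130 MPa ×3), 13,000 × g supernatant assayed for Cat-2,3-diO. 1 unit = 1 nmol substrate/min/mg protein. Representative of repeated experiments.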

Pseudomonas aeruginosa [14] = assay: Inhibition of MexAB-OprM efflux pump expression in Pseudomonas aeruginosa TNP090 mutant harboring las and rhl gene at 1 ug/ml by Cat-2,3-diO reporter gene assay relative to untreated control; conditions: values are per cent of control; how it was run: as §2
Pseudomonas aeruginosa [15] = assay: Inhibition of MexAB-OprM efflux pump expression in las1 and rhl1 deficient Pseudomonas aeruginosa TNP093 at 1 ug/ml after 9 hrs by Cat-2,3-diO reporter gene assay; conditions: TNP093, 9 h, values are per cent of control; how it was run: as §3
Pseudomonas aeruginosa [16] = assay: Inhibition of MexAB-OprM efflux pump expression in rhl1 deficient Pseudomonas aeruginosa TNP092 at 1 ug/ml after 9 hrs by Cat-2,3-diO reporter gene assay; conditions: TNP092, 9 h, values are per cent of control; how it was run: as §3
Pseudomonas aeruginosa [17] = assay: Inhibition of MexAB-OprM efflux pump expression in Pseudomonas aeruginosa TNP090 mutant harboring las and rhl gene at 1 ug/ml after 7.5 hrs by Cat-2,3-diO reporter gene assay relative to untreated control; conditions: TNP090, 7.5 h; how it was run: as §4
Pseudomonas aeruginosa [18] = assay: Inhibition of MexAB-OprM efflux pump expression in Pseudomonas aeruginosa TNP090 mutant harboring las and rhl gene at 1 ug/ml after 9.5 hrs by Cat-2,3-diO reporter gene assay relative to untreated control; conditions: TNP090, 9.5 h; how it was run: as §4
Pseudomonas aeruginosa [19] = assay: Inhibition of MexAB-OprM efflux pump expression in Pseudomonas aeruginosa at 1.0 ug/ml
How it was run: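 TNP090 (las+ rhl+, mexB::xylE reporter) overnight culture was diluted 100,000-fold (A600 3 × 10−5) into LB with or without 1 μg/ml azithromycin and shaken at 200 rpm, 37°C. Cells were harvested at ~4.5 h (drug-free) or 5.5 h (drug), then at plus 2, 4 and 6 h. Cat-2,3-diO activity was measured in French-press extracts (1 unit = 1 nmol substrate/min/mg protein). Results are representative of repeated experiments.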

Pseudomonas aeruginosa [20] = assay: Inhibition of MexAB-OprM efflux pump expression in Pseudomonas aeruginosa TNP090 mutant harboring las and rhl gene at 1 ug/ml after 5.5 hrs by Cat-2,3-diO reporter gene assay relative to untreated control; conditions: TNP090, 5.5 h; how it was run: as §4
Pseudomonas aeruginosa [21] = assay: Inhibition of MexAB-OprM efflux pump expression in Pseudomonas aeruginosa TNP090 mutant harboring las and rhl gene at 0.5 ug/ml by Cat-2,3-diO reporter gene assay relative to untreated control; conditions: values are per cent of control; how it was run: as §2
Pseudomonas aeruginosa [22] = assay: Antibacterial activity against Pseudomonas aeruginosa TNP090 harboring chromosomal mexB::xylE fusion construct by agar dilution method
How it was run: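 Agar dilution MIC on Mueller-Hinton agar; inoculum 5 × 10^3 cells per spot.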

Pseudomonas aeruginosa [23] = assay: Inhibition of MexAB-OprM efflux pump expression in Pseudomonas aeruginosa TNP090 mutant harboring las and rhl gene at 1 ug/ml after 11.5 hrs by Cat-2,3-diO reporter gene assay relative to untreated control; conditions: TNP090, 11.5 h; how it was run: as §4

Structure (SMILES) | MIC (Pseudomonas aeruginosa [1]) [µg/mL] | MIC (Pseudomonas aeruginosa [2]) [µg/mL] | MIC (Pseudomonas aeruginosa [3]) [µg/mL] | MIC (Pseudomonas aeruginosa [4]) [µg/mL] | MIC (Pseudomonas aeruginosa [5]) [µg/mL] | MIC (Pseudomonas aeruginosa [6]) [µg/mL] | other results
CN(C)[C@@H]1C(O)=C(C(N)=O)C(=O)[C@@]2(O)C(O)=C3C(=O)c4c(O)cccc4[C@@](C)(O)[C@H]3C[C@@H]12 [TETRACYCLINE] | 0.39 | 0.39 (≈ 0.878 µM) | 12.5 (≈ 28.1 µM) | 3.13 | 50 | 50 (≈ 113 µM) | response, % of control at 0.016 µg/mL (Pseudomonas aeruginosa [7]): 103%; response, % of control at 0.03 µg/mL (Pseudomonas aeruginosa [8]): 94%; response, % of control at 0.06 µg/mL (Pseudomonas aeruginosa [9]): 69%; response, % of control at 0.125 µg/mL (Pseudomonas aeruginosa [10]): 51%
C[C@H]1[C@H](NC(=O)/C(=N\OC(C)(C)C(=O)O)c2csc(N)n2)C(=O)N1S(=O)(=O)O [AZTREONAM] | 0.1 | 0.1 (≈ 0.23 µM) | 3.12 (≈ 7.17 µM) | 1.56 | 12.5 | 12.5 (≈ 28.7 µM) | –
CC(C)(O/N=C(\C(=O)N[C@@H]1C(=O)N2C(C(=O)[O-])=C(C[n+]3ccccc3)CS[C@H]12)c1csc(N)n1)C(=O)O [CEFTAZIDIME] | 0.39 | 0.39 (≈ 0.714 µM) | 1.56 (≈ 2.85 µM) | 1.56 | 3.13 | 3.13 (≈ 5.73 µM) | –
CC[C@H]1OC(=O)[C@H](C)[C@@H](O[C@H]2C[C@@](C)(OC)[C@@H](O)[C@H](C)O2)[C@H](C)[C@@H](O[C@@H]2O[C@H](C)C[C@H](N(C)C)[C@H]2O)[C@](C)(O)C[C@@H](C)CN(C)[C@H](C)[C@@H](O)[C@]1(C)O [AZITHROMYCIN] | – | – | – | – | – | – | response, % of control at 0.25 µg/mL (Pseudomonas aeruginosa [11]): 78%; response, % of control at 1 µg/mL (Pseudomonas aeruginosa [12]): 99%; Activity (Pseudomonas aeruginosa [13]): 44.3; response, % of control at 1 µg/mL (Pseudomonas aeruginosa [14]): 37%; response, % of control at 1 µg/mL (Pseudomonas aeruginosa [15]): 100%; response, % of control at 1 µg/mL (Pseudomonas aeruginosa [16]): 90%; inhibition at 1 µg/mL (Pseudomonas aeruginosa [17]): -73%; inhibition at 1 µg/mL (Pseudomonas aeruginosa [18]): -70.2%; inhibition at 1 µg/mL (Pseudomonas aeruginosa [19]): 70%; inhibition at 1 µg/mL (Pseudomonas aeruginosa [20]): -30.9%; response, % of control at 0.5 µg/mL (Pseudomonas aeruginosa [21]): 65%; MIC (Pseudomonas aeruginosa [22]): 6.25 µg/mL (≈ 8.34 µM); inhibition at 1 µg/mL (Pseudomonas aeruginosa [23]): -63%; response, % of control at 0.125 µg/mL (Pseudomonas aeruginosa [10]): 85%
CC1(C)S[C@@H]2[C@H](NC(=O)C(C(=O)O)c3ccccc3)C(=O)N2[C@H]1C(=O)O (stereo partly specified) [CARBENICILLIN] | 1.56 | 0.78 (≈ 2.06 µM) | 50 (≈ 132 µM) | 12.5 | 200 | 200 (≈ 529 µM) | –
CC1COc2c(N3CCN(C)CC3)c(F)cc3c(=O)c(C(=O)O)cn1c23 (stereo unspecified) [OFLOXACIN] | 0.05 | 0.05 (≈ 0.138 µM) | 0.78 (≈ 2.16 µM) | 0.78 | > 1.56 | > 1.56 | –
CO[C@@H]1[C@@H](OC(N)=O)[C@@H](O)[C@H](Oc2ccc3c(O)c(NC(=O)c4ccc(O)c(CC=C(C)C)c4)c(=O)oc3c2C)OC1(C)C [NOVOBIOCIN] | 12.5 | 12.5 (≈ 20.4 µM) | 800 (≈ 1310 µM) | 200 | > 1200 | > 1200 | –
O=C(N[C@H](CO)[C@H](O)c1ccc([N+](=O)[O-])cc1)C(Cl)Cl [CHLORAMPHENICOL] | 0.39 | 0.39 (≈ 1.21 µM) | 25 (≈ 77.4 µM) | 6.25 | 200 | 200 (≈ 619 µM) | –
C[C@@H](O)[C@H]1C(=O)N2C(C(=O)O)=C(SCCNC=N)C[C@H]12 [IMIPENEM ANHYDROUS] | 0.78 | 0.78 (≈ 2.61 µM) | 0.78 (≈ 2.61 µM) | 0.78 | 0.78 | 0.78 (≈ 2.61 µM) | –
